The text below walks through data of publication PMC8399557 (Journal of medicinal chemistry, 2020).

Common to all, as to format: physicochemical
One series is described as follows: Optical properties. Conditions: for Abs (nm) / Em (nm) / Extinction Coefficient (cm^−1M^−1) / Stokes Shift (nm): in methanol; for Quantum yield (%, in Methanol): quinine bisulfate as the reference.
Series [1] in a line: Solvolytic stability of difluoro-dioxaborinins by 19F NMR in water/DMSO. The following applies: for fold more rapid solvolysis than 5: determined in 5.55 M H2O; for Stability (t1/2, h) 10% H2O/90% DMSO / Stability (t1/2, h) 90% H2O/10% DMSO: solvolysis half-life, 19F NMR, 25 °C; for Stability (t1/2, h) 10% H2O/90% DMSO: 10% H2O/90% DMSO (5.55 M H2O); for times more resistant to solvolysis than 1: in 50 M H2O; for Stability (t1/2, h) 90% H2O/10% DMSO: 90% H2O/10% DMSO (50 M H2O); for Fold increase in stability (90% to 10% H2O): solvolysis in 5.5 M H2O vs. 50 M H2O; for relative solvolytic stability (in words): comparison among Figure 2 / Table 1 compounds, 10% water/90% DMSO. The method in brief:
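Test compound was held in 10% or 90% aqueous DMSO, with aqueous portions in 1X PBS (pH 7.4, 10 mM), and 19F NMR spectra were integrated over time. The fraction of 19F on the test compound was taken as its integral divided by the sum of all fluoride integrals. Fractions versus time were fitted to P = exp(−k*t), and half-lives were derived from k.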

Series [2] is described as follows: Water solubility judged by silica TLC with water as the mobile phase.

Molecules are shown by their SMILES.

Turning to `COc1cc(/C=C/C2=CC(/C=C/c3ccc(OC(=O)c4c(F)cc(F)cc4F)c(OC)c3)=[O+][B-](F)(F)O2)ccc1OC(=O)c1c(F)cc(F)cc1F` [Compound 9, ((1E,1′E)-(2,2-difluoro-2H-1λ^3,3,2λ^4-dioxaborinine-4,6-diyl)bis(ethene-2,1-diyl))bis(2-methoxy-4,1-phenylene) bis(2,4,6-trifluorobenzoate)], in “Optical properties”, the “Abs (nm)” value turned out to be 430 nm, the “Em (nm)” value turned out to be 512 nm, the “Extinction Coefficient (cm^−1M^−1)” value is listed as 50,800 cm^−1M^−1 and the “Stokes Shift (nm)” value is 82 nm. In addition, the “Quantum yield (%, in Methanol)” value in the series “Optical properties” was 3.0%. In series [1], the “fold more rapid solvolysis than 5” value is 33 fold and the “Stability (t1/2, h) 10% H2O/90% DMSO” value stood at 11.9 ± 0.4 h.

For `CC1=[O+][B-](F)(F)OC(C)=C1C` [Compound 2, 2,2-Difluoro-4,5,6-trimethyl-2H-1λ^3,3,2λ^4-dioxaborinine], in “Optical properties”, the “Abs (nm)” value is 303 nm, the “Em (nm)” value is reported as 307 nm, the “Extinction Coefficient (cm^−1M^−1)” value is given as 12,200 cm^−1M^−1 and the “Stokes Shift (nm)” value was 4 nm. Also, in series [2], the “water solubility (in words)” value was “water solubility that allowed them to be resolved on silica TLC with water as the mobile phase”. In series [1], the “times more resistant to solvolysis than 1” value (“times more resistant” for short) came out at 6.2 times; the “Stability (t1/2, h) 10% H2O/90% DMSO” value is reported as 53.9 ± 1.1 h; the “Stability (t1/2, h) 90% H2O/10% DMSO” value stood at 17.1 ± 0.7 h; the “Fold increase in stability (90% to 10% H2O)” value was found to be 3.2 fold.

`CC1=CC(C)=[O+][B-](F)(F)O1` [Compound 1, 2,2-Difluoro-4,6-dimethyl-2H-1λ^3,3,2λ^4-dioxaborinine]: in the series “Optical properties”, the “Abs (nm)” value is given as 279 nm, the “Em (nm)” value was determined as 305 nm, the “Extinction Coefficient (cm^−1M^−1)” value is 9,180 cm^−1M^−1 and the “Stokes Shift (nm)” value was 26 nm. Further, the “water solubility (in words)” value in series [2] is listed as “water solubility that allowed them to be resolved on silica TLC with water as the mobile phase”. The “solvolysis in the absence of water” value in series [1] (100% DMSO) is “not observed”. In addition, the “fraction decomposed at 110 min (one F-18 half-life) post i.v. injection” value in series [1] (assuming the in vitro solvolysis rate translates in vivo) is on record as 37%. In series [1], the “relative solvolytic stability (in words)” value is reported as “second most rapid difluoro-dioxaborinin to undergo aqueous solvolysis”; the “Stability (t1/2, h) 10% H2O/90% DMSO” value amounted to 7.63 ± 0.18 h; the “Stability (t1/2, h) 90% H2O/10% DMSO” value came out at 2.73 ± 0.02 h; the “Fold increase in stability (90% to 10% H2O)” value amounted to 2.8 fold.

`CC1=C2CCCCC2=[O+][B-](F)(F)O1` [Compound 15, 2,2-Difluoro-4-methyl-5,6,7,8-tetrahydro-2H-1λ^3,2λ^4-benzo[e][1,3,2]dioxaborinine]: in “Optical properties”, the “Abs (nm)” value was 303 nm, the “Em (nm)” value was 307 nm, the “Extinction Coefficient (cm^−1M^−1)” value was 12,000 cm^−1M^−1 and the “Stokes Shift (nm)” value was determined as 4 nm. Further, the “water solubility (in words)” value in series [2] is “water solubility that allowed them to be resolved on silica TLC with water as the mobile phase”. For the same compound, in series [1], the “times more resistant” value was determined as 2.5 times; the “Stability (t1/2, h) 10% H2O/90% DMSO” value was 33.7 ± 1.1 h; the “Stability (t1/2, h) 90% H2O/10% DMSO” value is 6.75 ± 0.19 h; the “Fold increase in stability (90% to 10% H2O)” value came to 5.0 fold.

With `COc1cc(/C=C/C2=CC(/C=C/c3ccc(OC(=O)CCN4C(=O)C=CC4=O)c(OC)c3)=[O+][B-](F)(F)O2)ccc1OC(=O)CCN1C(=O)C=CC1=O` [Compound 10, ((1E,1′E)-(2,2-difluoro-2H-1λ^3,3,2λ^4-dioxaborinine-4,6-diyl)bis(ethene-2,1-diyl))bis(2-methoxy-4,1-phenylene) bis(3-(2,5-dioxo-2,5-dihydro-1H-pyrrol-1-yl)propanoate)], in “Optical properties”, the “Abs (nm)” value was found to be 434 nm, the “Em (nm)” value amounted to 509 nm, the “Extinction Coefficient (cm^−1M^−1)” value is 54,000 cm^−1M^−1 and the “Stokes Shift (nm)” value came to 75 nm. Further, the “Quantum yield (%, in Methanol)” value in the series “Optical properties” came to 3.1%. In addition, in series [1], the “fold more rapid solvolysis than 5” value is recorded as 24 fold and the “Stability (t1/2, h) 10% H2O/90% DMSO” value is listed as 16.0 ± 0.2 h.

Take `CCC1=C(C)O[B-](F)(F)[O+]=C1C` [Compound 3, 5-Ethyl-2,2-difluoro-4,6-dimethyl-2H-1λ^3,3,2λ^4-dioxaborinine]: in “Optical properties”, the “Abs (nm)” value turned out to be 303 nm, the “Em (nm)” value worked out at 306 nm, the “Extinction Coefficient (cm^−1M^−1)” value is recorded as 12,000 cm^−1M^−1 and the “Stokes Shift (nm)” value is on record as 3 nm. Besides, the “water solubility (in words)” value in series [2] is “water solubility that allowed them to be resolved on silica TLC with water as the mobile phase”. Moreover, in series [1], the “times more resistant” value was 5.6 times; the “Stability (t1/2, h) 10% H2O/90% DMSO” value was 53.9 ± 1.5 h; the “Stability (t1/2, h) 90% H2O/10% DMSO” value came out at 15.2 ± 0.5 h; the “Fold increase in stability (90% to 10% H2O)” value was found to be 3.5 fold.

For the compound `CC1=CC(c2ccccc2)=[O+][B-](F)(F)O1` [Compound 14, 2,2-Difluoro-4-methyl-6-phenyl-2H-1λ^3,3,2λ^4-dioxaborinine], in “Optical properties”, the “Abs (nm)” value worked out at 325 nm, the “Em (nm)” value is on record as 328 nm, the “Extinction Coefficient (cm^−1M^−1)” value is 19,800 cm^−1M^−1 and the “Stokes Shift (nm)” value stood at 3 nm. Also, in series [1] (Table 1 conditions), the “solvolysis half-life compared with F-18 nuclear decay half-life” value is on record as greater than 110 min. In addition, in series [1], the “relative solvolytic stability (in words)” value is on record as “least stable” and the “Stability (t1/2, h) 10% H2O/90% DMSO” value was 4.46 ± 0.05 h.

Regarding `CCOC(=O)CCC1=C(C)O[B-](F)(F)[O+]=C1C` [Compound 6, Ethyl 3-(2,2-difluoro-4,6-dimethyl-2H-1λ^3,3,2λ^4-dioxaborinin-5-yl)propanoate], in “Optical properties”, the “Abs (nm)” value was 301 nm, the “Em (nm)” value is listed as 307 nm, the “Extinction Coefficient (cm^−1M^−1)” value is reported as 12,600 cm^−1M^−1 and the “Stokes Shift (nm)” value amounted to 6 nm. Moreover, in series [2], the “water solubility (in words)” value was “water solubility that allowed them to be resolved on silica TLC with water as the mobile phase”. Also, in series [1], the “times more resistant” value came out at 1.9 times; the “Stability (t1/2, h) 10% H2O/90% DMSO” value is 24.6 ± 0.5 h; the “Stability (t1/2, h) 90% H2O/10% DMSO” value came to 5.19 ± 0.15 h; the “Fold increase in stability (90% to 10% H2O)” value amounted to 4.7 fold.
